Results reported in BindingDB's records for doi:10.1016/j.bmc.2013.04.054 (Northwestern University, 2013).

Molecular target: Voltage-dependent L-type calcium channel subunit alpha-1C (Oryctolagus cuniculus, UniProt P15381)
Experiment: Antagonist activity at rabbit voltage-dependent L-type calcium channel Cav1.2alpha-1C expressed in HEK293 cells by FLIPR assay
In short: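 HEK293 lines stably expressing rat CaV1.3α1D or rabbit CaV1.2α1C, with rat CaVβ3 and rat CaVα2δ-1 cDNAs used in construction. Calcium influx was read by Fluo-8 fluorescence on a FLIPR Tetra. […] The selectivity ratio is CaV1.3 IC50 over CaV1.2 IC50.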

Chain of Voltage-dependent L-type calcium channel subunit alpha-1C (P15381 whole entry): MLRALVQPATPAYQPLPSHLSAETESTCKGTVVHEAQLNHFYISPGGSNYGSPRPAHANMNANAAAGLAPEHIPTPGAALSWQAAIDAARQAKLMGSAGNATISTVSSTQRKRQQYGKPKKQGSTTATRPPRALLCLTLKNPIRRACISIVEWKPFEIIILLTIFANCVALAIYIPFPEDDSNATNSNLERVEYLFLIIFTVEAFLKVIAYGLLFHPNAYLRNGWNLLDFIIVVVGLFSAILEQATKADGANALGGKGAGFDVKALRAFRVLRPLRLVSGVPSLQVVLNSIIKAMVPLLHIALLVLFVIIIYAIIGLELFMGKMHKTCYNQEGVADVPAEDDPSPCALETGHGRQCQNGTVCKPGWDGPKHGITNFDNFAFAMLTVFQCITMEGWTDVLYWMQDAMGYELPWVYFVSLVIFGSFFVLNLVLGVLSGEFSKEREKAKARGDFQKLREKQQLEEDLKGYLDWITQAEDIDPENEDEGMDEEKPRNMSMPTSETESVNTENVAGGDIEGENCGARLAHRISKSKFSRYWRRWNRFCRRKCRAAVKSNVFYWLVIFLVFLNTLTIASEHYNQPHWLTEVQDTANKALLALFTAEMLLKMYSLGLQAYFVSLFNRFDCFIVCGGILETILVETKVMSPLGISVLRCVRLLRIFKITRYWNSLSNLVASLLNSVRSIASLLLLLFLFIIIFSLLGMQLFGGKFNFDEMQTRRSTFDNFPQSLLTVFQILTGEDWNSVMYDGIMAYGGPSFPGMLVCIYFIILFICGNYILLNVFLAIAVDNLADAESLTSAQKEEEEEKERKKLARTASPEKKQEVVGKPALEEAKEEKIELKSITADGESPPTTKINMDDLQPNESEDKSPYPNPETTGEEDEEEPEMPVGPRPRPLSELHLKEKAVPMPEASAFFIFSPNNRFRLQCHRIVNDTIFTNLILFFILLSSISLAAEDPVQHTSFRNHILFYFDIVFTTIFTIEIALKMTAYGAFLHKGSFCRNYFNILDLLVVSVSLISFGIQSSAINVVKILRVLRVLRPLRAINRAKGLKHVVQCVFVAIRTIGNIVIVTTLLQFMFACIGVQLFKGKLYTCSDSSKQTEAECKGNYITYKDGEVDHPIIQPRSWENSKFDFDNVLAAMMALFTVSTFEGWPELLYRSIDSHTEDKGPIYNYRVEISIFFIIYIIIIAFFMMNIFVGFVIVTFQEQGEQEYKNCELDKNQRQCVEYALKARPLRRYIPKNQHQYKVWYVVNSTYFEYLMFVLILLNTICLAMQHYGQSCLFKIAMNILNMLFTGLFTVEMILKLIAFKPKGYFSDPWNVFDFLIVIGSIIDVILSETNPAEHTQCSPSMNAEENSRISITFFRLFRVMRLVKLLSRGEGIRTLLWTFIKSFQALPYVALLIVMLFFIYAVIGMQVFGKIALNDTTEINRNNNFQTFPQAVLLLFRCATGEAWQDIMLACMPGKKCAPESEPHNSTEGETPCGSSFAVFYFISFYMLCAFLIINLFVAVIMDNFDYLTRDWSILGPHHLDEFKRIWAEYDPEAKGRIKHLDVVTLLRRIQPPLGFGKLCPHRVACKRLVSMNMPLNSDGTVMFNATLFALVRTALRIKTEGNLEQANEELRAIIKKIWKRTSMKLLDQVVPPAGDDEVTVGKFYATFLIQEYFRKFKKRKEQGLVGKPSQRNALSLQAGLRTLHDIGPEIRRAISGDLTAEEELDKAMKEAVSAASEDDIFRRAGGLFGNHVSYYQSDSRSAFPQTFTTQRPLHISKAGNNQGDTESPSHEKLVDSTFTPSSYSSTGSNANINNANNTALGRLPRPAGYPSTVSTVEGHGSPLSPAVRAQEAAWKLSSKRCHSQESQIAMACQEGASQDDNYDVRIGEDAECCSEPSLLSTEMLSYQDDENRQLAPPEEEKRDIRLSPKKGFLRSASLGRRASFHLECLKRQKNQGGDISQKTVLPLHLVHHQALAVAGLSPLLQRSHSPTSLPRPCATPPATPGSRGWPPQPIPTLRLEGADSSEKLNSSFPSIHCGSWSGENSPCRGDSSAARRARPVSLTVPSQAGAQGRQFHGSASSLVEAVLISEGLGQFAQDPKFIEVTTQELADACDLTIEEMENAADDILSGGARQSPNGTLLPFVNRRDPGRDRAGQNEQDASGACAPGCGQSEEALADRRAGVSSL

Compound | IC50 [nM]
COC(=O)N1C(=O)N=C(C)C(C(=O)OC(C)C)[C@@H]1c1cccc([N+](=O)[O-])c1 (some centres not stated) | 2480
COC(=O)C1C(C)=NC(=O)N(C(=O)OC(C)C)C1c1cccc([N+](=O)[O-])c1 (configuration not stated) | 2480
